APJ antagonist – blocks the human apelin receptor APJ | CHO-K1 APJ beta-arrestin complementation, luminescence | inhibition, % at 20 µM | P35414 | 330,000 compounds, 0.32% hits;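 active = inhibition above about 40% at 20 µM, limit read from the data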;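 note: cells challenged with 10 nM apelin-13 agonist together with compound; plate controls were apelin-13 plus DMSO wells for no effect and DMSO wells lacking apelin-13 for full effect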
EBI2 block – EBI2 (human) antagonism; P32249; EBI2 beta-arrestin recruitment, luminescence, 7a,25-OHC stimulated; inhibition, % at 5 µM; 360,000 compounds, 0.81% hits; in the data active = inhibition above about 38%;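 note: enzyme fragment complementation signal reports receptor beta-arrestin coupling in cells; 0% = agonist plus DMSO wells and 100% = wells without agonist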
Beta2AR agonist – agonists of human beta-2 adrenergic receptor inducing internalization. P07550. Am2.2-beta2AR cells, FAP receptor internalization, flow cytometry. response, % (no concentration beside the values). 340,000 compounds, 0.43% hits. AID 504454;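 active = response above a set limit, near 3 SD of response in nonfluorescent compounds, cut at about 42% in these data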
Target sequence (P07550 whole entry, looked up): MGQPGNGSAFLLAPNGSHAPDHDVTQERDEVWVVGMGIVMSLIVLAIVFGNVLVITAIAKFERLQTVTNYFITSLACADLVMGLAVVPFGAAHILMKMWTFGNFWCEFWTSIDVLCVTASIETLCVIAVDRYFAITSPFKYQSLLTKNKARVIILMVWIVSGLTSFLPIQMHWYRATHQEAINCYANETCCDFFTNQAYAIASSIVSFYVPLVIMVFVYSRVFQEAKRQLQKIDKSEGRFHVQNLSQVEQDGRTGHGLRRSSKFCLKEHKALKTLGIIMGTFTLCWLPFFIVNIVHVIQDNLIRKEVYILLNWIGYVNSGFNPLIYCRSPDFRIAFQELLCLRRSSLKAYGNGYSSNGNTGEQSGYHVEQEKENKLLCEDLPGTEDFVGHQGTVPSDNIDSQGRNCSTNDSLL
CCR6 antag – blocks CCL20-driven beta-arrestin recruitment at human CCR6; P51684; CHO-K1 CCR6 PathHunter beta-arrestin, luminescence, CCL20-stimulated; inhibition, % at 20 µM; 340,000 compounds, 0.49% hits; AID 493098;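 active = compounds whose inhibition of the agonist-driven luminescence signal at 20 µM reaches about 50%, limit read from the data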;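 note: cells stimulated with CCL20 at 14 nM final; plate controls were DMSO with CCL20 for no effect and DMSO without agonist for full effect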
APJ ag – activates the human apelin receptor APJ; activation, % at 20 µM; AID 2520; 330,000 compounds, 0.11% hits; CHO-K1 APJ PathHunter beta-arrestin, luminescence; 0% DMSO wells, 100% apelin;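 active = activation more than six SD over the plate average, tested at 20 µM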;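 note: 0% = DMSO alone and 100% = apelin-13 at 10 nM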
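Assay system: engineered CHO-K1 APJ arrestin reporter cells; Amount: 1000 CHO-K1 reporter cells seeded per well; Dosing: one dose, 20 µM compound, 1% DMSO; Times: compound stimulation 90 min at 25 °C, detection 60 min; Measured by: luminescent beta-gal fragment complementation, chemiluminescent substrate; Read-out: APJ–arrestin association signal; Controls: DMSO vs Apelin-13 10 nM.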
CXCR6 inh – blocks human CXCR6 beta-arrestin recruitment | O00574 | CHO-K1 PathHunter CXCR6 beta-arrestin, luminescence | inhibition, % at 20 µM | 360,000 compounds, 0.36% hits | AID 602244; in the data active = inhibition above about 34%, passing the limit was not always enough;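 note: antagonist mode with CXCL16 agonist at 10 nM final; 0% = 10 nM CXCL16 with DMSO and 100% = unstimulated wells without agonist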
EBI2 conf – EBI2 (human) antagonism, single concentration confirmation. EBI2 beta-arrestin luminescence, 7a,25-OHC antagonism. shares compounds with EBI2 block. 2,400 compounds, 29% hits. AID 651997. inhibition, % at 5 µM;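 active = inhibition of at least 50%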
EBI2 ag – counter-screen for EBI2 antagonists: EBI2 agonist activity; shares compounds with EBI2 block; EBI2-expressing cells, agonist mode, luminescence, 60 min; 0% vehicle, 100% 7α,25-dihydroxycholesterol control; activation, % at 5 µM; 2,400 tested, under 10 active;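 active = activation of at least 50%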
bGal counter – beta-galactosidase inhibition counter-screen; shares compounds with EBI2 block; purified beta-galactosidase, luminescent Galacton Star, 15 min; inhibition, % at 5 µM; 2,400 compounds, 1% hits;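 active = replicate-average signal at least 3 plate SD below neutral wells, shown as high inhibition, flagging enzyme-inhibiting false positives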;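 note: 0% = DMSO wells with enzyme and 100% = wells lacking enzyme; higher means stronger loss of beta-gal luminescence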
* hit, by the source's call. Only some compounds are listed: those with a hit (about 1.8% of all), similar ones and a draw of the others.

What do the screens show for `CCOC(=O)C1=CNS(=O)(=O)NC1c1ccc(C[C@H](NC(=O)CNC(=O)CCc2ccccc2)C(N)=O)cc1` (some centres not stated)?
EBI2 block: -7; Beta2AR agonist: -1; CCR6 antag: 5; CXCR6 inh: -3

How did CN(Cc1ccc(Cl)c(Cl)c1)C(=O)c1cccc(S(=O)(=O)N2CCN(Cc3ccccc3)CC2)c1 do in these assays?
APJ antagonist: 15; EBI2 block: 58*; Beta2AR agonist: 7; CCR6 antag: 2; APJ ag: -4; CXCR6 inh: -3; EBI2 conf: 28; EBI2 ag: 1; bGal counter: 6

How did Cc1ccc(/C=C/C(=O)NC(=S)N2CCN(C)CC2)cc1 do in these assays?
APJ antagonist: 4; EBI2 block: 55*; Beta2AR agonist: 0; CCR6 antag: -1; APJ ag: -1; CXCR6 inh: 3; EBI2 conf: 49; EBI2 ag: 0; bGal counter: -14

How did CN(C(=O)c1cccc(Nc2ccc(-c3ccc4c(c3)OCCO4)nn2)c1)C1CCCCC1 do in these assays?
APJ antagonist: -17; EBI2 block: 42*; Beta2AR agonist: 7; CCR6 antag: 0; APJ ag: 4; CXCR6 inh: -1; EBI2 conf: 26; EBI2 ag: 2; bGal counter: 12

Results for COc1cc(/C=C/C(=O)N2CCCN(C(=O)/C=C/c3cc(OC)c(OC)c(OC)c3)CC2)cc(OC)c1OC ?
APJ antagonist: -4; EBI2 block: 4; Beta2AR agonist: 1; CCR6 antag: -1; APJ ag: -9; CXCR6 inh: 0

What do the screens show for `Brc1ccc(OCc2nnc(SCC3CCCCC3)o2)cc1`?
APJ antagonist: -16; EBI2 block: 69*; Beta2AR agonist: 2; CCR6 antag: 6; APJ ag: 3; CXCR6 inh: 3; EBI2 conf: 27; EBI2 ag: 1; bGal counter: -6

How did Cc1ccc(C(=O)Nc2ccccc2C(=O)NCc2ccco2)cc1S(=O)(=O)N1CCCCC1 do in these assays?
APJ antagonist: -1; EBI2 block: 44*; Beta2AR agonist: 7; CCR6 antag: 26; APJ ag: -4; CXCR6 inh: 12; EBI2 conf: 28; EBI2 ag: 0; bGal counter: 8

How did O=c1[nH]nc2c3ccccc3occ1-2 do in these assays?
EBI2 block: 2

What do the screens show for `Cc1cccc(C(=O)OC(C)C(=O)NCC2CCCCC2)c1O` (configuration not stated)?
APJ antagonist: 6; EBI2 block: -14; Beta2AR agonist: -6; CCR6 antag: 9; APJ ag: -2; CXCR6 inh: 1

How did Cn1cc(S(=O)(=O)N2CCOCC2)cc1C(=O)NCc1ccccc1Cl do in these assays?
APJ antagonist: -8; EBI2 block: -5; Beta2AR agonist: -7; CCR6 antag: -13; APJ ag: 3; CXCR6 inh: 4

Results for Cc1ccc(N/C=C(\C#N)c2ccc(OCCCF)cc2)cc1 ?
APJ antagonist: -5; EBI2 block: 81*; Beta2AR agonist: 10; CCR6 antag: 12; APJ ag: 0; CXCR6 inh: 3; EBI2 conf: 52*; EBI2 ag: -1; bGal counter: -15

What do the screens show for `CCC(=O)c1ccc(OCC(O)CN2CCN(C(c3ccccc3)c3ccccc3)CC2)cc1` (configuration not stated)?
APJ antagonist: 16; EBI2 block: 75*; Beta2AR agonist: 27; CCR6 antag: 0; APJ ag: -2; CXCR6 inh: 11; EBI2 conf: 46; EBI2 ag: 3; bGal counter: 3

How did Cc1ccc(-n2c(Cc3cccn3C)nnc2SCC(=O)NCc2ccc3c(c2)OCO3)cc1 do in these assays?
APJ antagonist: -2; EBI2 block: 45*; Beta2AR agonist: -3; CCR6 antag: -6; APJ ag: -3; CXCR6 inh: 9; EBI2 conf: 37; EBI2 ag: 1; bGal counter: -4

Results for Cc1ccc(OCC(=O)N2CCN(S(=O)(=O)c3ccc4c(c3)OCCO4)CC2)c(C)c1 ?
APJ antagonist: 10; EBI2 block: 70*; Beta2AR agonist: 2; CCR6 antag: 10; APJ ag: -1; CXCR6 inh: 2; EBI2 conf: 53*; EBI2 ag: 2; bGal counter: 4

Results for CCOc1cc(OCC)cc(C(=O)N2CCC[C@@H]2C(=O)N2CCC[C@@H]2C(=O)NCc2ccccc2Cl)c1 ?
EBI2 block: -4; CXCR6 inh: 3

What do the screens show for `COc1ccc(C(=O)CC(Nc2ccc([N+](=O)[O-])cc2)c2ccc(OC)cc2)cc1` (configuration not stated)?
APJ antagonist: 15; EBI2 block: 37; Beta2AR agonist: 5; CCR6 antag: 26; APJ ag: -5; CXCR6 inh: 19

What do the screens show for `COc1ccc(C(=O)CN2CC(C)SC2=Nc2ccc(Cl)cc2)cc1` (configuration not stated)?
APJ antagonist: 18; EBI2 block: 44*; Beta2AR agonist: -2; CCR6 antag: 24; APJ ag: 0; CXCR6 inh: 0; EBI2 conf: 27; EBI2 ag: 0; bGal counter: 5

What do the screens show for `Cc1cc2nc(-c3ccc(C#N)cc3)c(Cc3ccsc3)n2c(C)c1Br`?
EBI2 block: 10; CXCR6 inh: -9

How did COc1ccc(NC(=O)CN2C(=O)NC(C)(C3CC3)C2=O)cc1S(=O)(=O)N1CCOCC1 (configuration not stated) do in these assays?
APJ antagonist: 6; EBI2 block: -2; Beta2AR agonist: -3; CCR6 antag: -1; APJ ag: 1; CXCR6 inh: -4

Results for O=c1c2ccccc2n2c(-c3ccc(C(F)(F)F)cc3)nnc2n1Cc1ccccc1 ?
APJ antagonist: -7; EBI2 block: 47*; Beta2AR agonist: -23; CCR6 antag: 19; APJ ag: 2; CXCR6 inh: 19; EBI2 conf: 22; EBI2 ag: -1; bGal counter: -10

How did CCOc1ccccc1OCCCC(=O)N1CCN(S(=O)(=O)c2ccc(Cl)cc2)CC1 do in these assays?
EBI2 block: 6; Beta2AR agonist: -5; CCR6 antag: 8; CXCR6 inh: 11

What do the screens show for `Cc1cc(-c2ccccc2)n(-c2ccccc2)n1`?
APJ antagonist: -3; EBI2 block: 5; Beta2AR agonist: -11; CCR6 antag: 15; APJ ag: -2; CXCR6 inh: -1
